The record followed here is ChEMBL document CHEMBL1142744 (Bioorg Med Chem Lett, 2005).

Experiment [1] deals with Neuronal acetylcholine receptor; alpha3/beta2 (Rattus norvegicus, UniProt P04757+P12390). As to the kind of experiment: In vitro binding affinity towards rat Nicotinic acetylcholine receptor alpha3-beta2 using 0.5 nM [3H]epibatidine. The experiment is classed as protein-complex assay.
Experiment [2] addresses Neuronal acetylcholine receptor; alpha3/beta4 (Rattus norvegicus, UniProt P04757+P12392). Description: In vitro binding affinity towards rat Nicotinic acetylcholine receptor alpha3-beta4 using 0.5 nM [3H]epibatidine. The class given is protein-complex assay.
For experiment [3], the target named is Neuronal acetylcholine receptor; alpha4/beta4 (Rattus norvegicus, UniProt P09483+P12392). As to the kind of experiment: In vitro binding affinity towards rat Nicotinic acetylcholine receptor alpha4-beta4 using 0.5 nM [3H]epibatidine. The experiment is classed as protein-complex assay. The gist of the method: (§1)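 Stably transfected cell lines, each expressing one rat nAChR subtype (α4β2 or α4β4), were used. Ki was derived from the radioligand Kd for each subtype.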

Experiment [4] has as its target Neuronal acetylcholine receptor; alpha3/beta4 (Rattus norvegicus) (UniProt P04757+P12392). Description: Agonistic activity as [86Rb+] efflux from KXalpha-3-beta-4R2 cells expressing rat Nicotinic acetylcholine receptor at 100 uM. The class given is functional. The gist of the method: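 KXα3β4R2 cells stably expressing functional rat α3β4 receptors were used. Agonism was read as stimulated 86Rb+ efflux in the presence of compound at 100 µM.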

For experiment [5], the target named is Neuronal acetylcholine receptor; alpha4/beta2 (Rattus norvegicus, UniProt P09483+P12390). Description: In vitro binding affinity towards rat Nicotinic acetylcholine receptor alpha4-beta2 using 0.5 nM [3H]epibatidine. The class given is protein-complex assay. The gist of the method: as §1
The target of experiment [6] is Neuronal acetylcholine receptor; alpha2/beta4 (Rattus norvegicus, UniProt P12389+P12392). Description: In vitro binding affinity towards rat Nicotinic acetylcholine receptor alpha2-beta4 using 0.5 nM [3H]epibatidine. The class given is protein-complex assay.
The target in experiment [7] is Neuronal acetylcholine receptor; alpha2/beta2 (Rattus norvegicus, UniProt P12389+P12390). Description: In vitro binding affinity towards rat Nicotinic acetylcholine receptor alpha2-beta2 using 0.5 nM [3H]epibatidine. The class given is protein-complex assay.
Chain of Neuronal acetylcholine receptor; alpha2/beta2 (P12389 whole entry): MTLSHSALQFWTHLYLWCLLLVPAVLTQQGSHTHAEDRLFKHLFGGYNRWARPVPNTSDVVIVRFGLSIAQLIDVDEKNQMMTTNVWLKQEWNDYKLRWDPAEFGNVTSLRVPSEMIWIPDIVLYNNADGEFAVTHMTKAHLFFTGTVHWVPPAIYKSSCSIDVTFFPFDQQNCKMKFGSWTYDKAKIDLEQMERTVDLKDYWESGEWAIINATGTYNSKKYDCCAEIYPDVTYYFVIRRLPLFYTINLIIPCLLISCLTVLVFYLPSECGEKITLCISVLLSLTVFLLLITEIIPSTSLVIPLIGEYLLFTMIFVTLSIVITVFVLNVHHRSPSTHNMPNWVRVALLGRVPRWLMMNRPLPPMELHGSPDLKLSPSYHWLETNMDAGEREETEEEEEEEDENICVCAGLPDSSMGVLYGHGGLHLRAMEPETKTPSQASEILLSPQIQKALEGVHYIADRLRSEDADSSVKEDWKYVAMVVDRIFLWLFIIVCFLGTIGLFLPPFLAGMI
Chain of Neuronal acetylcholine receptor; alpha2/beta2 (P12390 whole entry): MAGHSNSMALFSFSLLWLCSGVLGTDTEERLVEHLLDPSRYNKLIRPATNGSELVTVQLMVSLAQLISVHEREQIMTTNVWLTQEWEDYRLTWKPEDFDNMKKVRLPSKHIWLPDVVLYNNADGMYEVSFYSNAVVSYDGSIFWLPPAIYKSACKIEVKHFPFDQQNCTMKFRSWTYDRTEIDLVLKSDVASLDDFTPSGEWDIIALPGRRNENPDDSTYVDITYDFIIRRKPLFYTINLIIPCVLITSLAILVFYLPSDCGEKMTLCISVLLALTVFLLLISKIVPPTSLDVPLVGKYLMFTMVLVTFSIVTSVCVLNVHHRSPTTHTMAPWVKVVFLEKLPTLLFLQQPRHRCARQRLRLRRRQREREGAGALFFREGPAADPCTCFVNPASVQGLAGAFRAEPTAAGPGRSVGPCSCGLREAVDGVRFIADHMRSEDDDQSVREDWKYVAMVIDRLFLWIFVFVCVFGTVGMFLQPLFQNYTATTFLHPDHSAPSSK

Chain of Neuronal acetylcholine receptor; alpha2/beta4 (P12389 whole entry): as the sequence (P12389 whole entry) above
Chain of Neuronal acetylcholine receptor; alpha2/beta4 (P12392 whole entry): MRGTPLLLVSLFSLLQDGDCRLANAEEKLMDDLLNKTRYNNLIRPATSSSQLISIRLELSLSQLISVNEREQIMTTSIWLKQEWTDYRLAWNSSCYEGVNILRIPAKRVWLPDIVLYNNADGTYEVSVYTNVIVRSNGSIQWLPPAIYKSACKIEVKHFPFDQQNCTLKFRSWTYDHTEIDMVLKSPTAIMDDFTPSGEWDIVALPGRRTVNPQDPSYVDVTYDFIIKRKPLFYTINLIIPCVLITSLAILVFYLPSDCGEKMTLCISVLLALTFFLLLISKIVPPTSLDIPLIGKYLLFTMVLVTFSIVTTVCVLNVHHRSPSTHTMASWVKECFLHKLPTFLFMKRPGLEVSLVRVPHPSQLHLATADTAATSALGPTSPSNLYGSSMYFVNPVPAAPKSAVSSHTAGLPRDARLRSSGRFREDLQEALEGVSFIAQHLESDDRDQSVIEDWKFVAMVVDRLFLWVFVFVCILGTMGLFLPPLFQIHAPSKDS
Chain of Neuronal acetylcholine receptor; alpha3/beta4 (P04757 whole entry): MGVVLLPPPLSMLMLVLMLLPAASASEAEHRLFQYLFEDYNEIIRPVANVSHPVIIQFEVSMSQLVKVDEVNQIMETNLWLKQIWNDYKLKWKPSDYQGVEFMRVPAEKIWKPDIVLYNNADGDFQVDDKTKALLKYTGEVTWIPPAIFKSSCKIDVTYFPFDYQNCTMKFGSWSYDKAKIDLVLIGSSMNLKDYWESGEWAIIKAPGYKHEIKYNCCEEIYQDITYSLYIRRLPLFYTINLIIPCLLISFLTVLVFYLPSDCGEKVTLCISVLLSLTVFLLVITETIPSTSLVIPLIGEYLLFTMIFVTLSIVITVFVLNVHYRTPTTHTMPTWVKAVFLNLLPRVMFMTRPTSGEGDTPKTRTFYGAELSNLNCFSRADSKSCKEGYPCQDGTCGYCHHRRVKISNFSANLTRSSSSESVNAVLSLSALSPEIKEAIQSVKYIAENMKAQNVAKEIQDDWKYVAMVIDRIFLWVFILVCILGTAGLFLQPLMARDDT
Chain of Neuronal acetylcholine receptor; alpha3/beta4 (P12392 whole entry): as the sequence (P12392 whole entry) above
Chain of Neuronal acetylcholine receptor; alpha3/beta2 (P04757 whole entry): as the sequence (P04757 whole entry) above
Chain of Neuronal acetylcholine receptor; alpha3/beta2 (P12390 whole entry): as the sequence (P12390 whole entry) above
Chain of Neuronal acetylcholine receptor; alpha4/beta4 (P09483 whole entry): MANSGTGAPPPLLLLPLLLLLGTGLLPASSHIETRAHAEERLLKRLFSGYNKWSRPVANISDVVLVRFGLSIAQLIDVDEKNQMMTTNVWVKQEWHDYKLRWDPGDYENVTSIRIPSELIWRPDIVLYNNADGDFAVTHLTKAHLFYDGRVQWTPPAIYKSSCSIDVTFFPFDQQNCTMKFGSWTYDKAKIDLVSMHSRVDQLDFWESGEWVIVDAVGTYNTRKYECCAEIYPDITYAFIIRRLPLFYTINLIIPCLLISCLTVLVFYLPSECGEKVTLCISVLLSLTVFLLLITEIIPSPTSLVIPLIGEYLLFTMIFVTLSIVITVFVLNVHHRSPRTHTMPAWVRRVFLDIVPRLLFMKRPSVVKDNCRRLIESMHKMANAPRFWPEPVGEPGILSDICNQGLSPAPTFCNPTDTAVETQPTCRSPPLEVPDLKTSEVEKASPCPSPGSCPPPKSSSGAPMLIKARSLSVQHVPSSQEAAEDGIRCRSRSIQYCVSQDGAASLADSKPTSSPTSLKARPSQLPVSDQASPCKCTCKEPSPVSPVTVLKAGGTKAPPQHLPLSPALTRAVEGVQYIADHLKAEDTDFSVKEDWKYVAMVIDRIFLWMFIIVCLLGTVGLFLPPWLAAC
Chain of Neuronal acetylcholine receptor; alpha4/beta4 (P12392 whole entry): as the sequence (P12392 whole entry) above
Chain of Neuronal acetylcholine receptor; alpha4/beta2 (P09483 whole entry): as the sequence (P09483 whole entry) above
Chain of Neuronal acetylcholine receptor; alpha4/beta2 (P12390 whole entry): as the sequence (P12390 whole entry) above

In the case of `N#Cc1ccc(-c2cc(C3CC4CCC3N4)cnc2F)cc1` (stereo unspecified), the Ki (commonly a dissociation constant, usually derived from enzyme kinetics or from competition with a known ligand) in experiment [1] stood at 0.351 nM; in experiment [2], 289 nM; in experiment [3], 3.6 nM; in experiment [5], 0.039 nM; in experiment [6], 3.67 nM; in experiment [7] it was 0.066 nM. Also, in experiment [4], the Stimulation was 36.8%.
Take `Fc1ccc(-c2cc(C3CC4CCC3N4)cnc2F)cc1` (stereo unspecified): the Ki is 0.504 nM in experiment [1]; 405 nM in experiment [2]; 6.42 nM in experiment [3]; 0.078 nM in experiment [5]; 6.12 nM in experiment [6]; 0.079 nM in experiment [7]. The Stimulation in experiment [4] is 3.6%.
Regarding `Fc1ncc(C2CC3CCC2N3)cc1-c1ccc(Cl)c(Cl)c1` (stereo unspecified), the Ki in experiment [1] came out at 2.31 nM; in experiment [2] it was 334 nM; in experiment [3] it was 7.36 nM; in experiment [5], 0.28 nM; in experiment [6], 6.99 nM; in experiment [7] it was 0.245 nM. Also, in experiment [4], the Stimulation is 2.7%.
Consider `CN1CCC[C@H]1c1cccnc1`, for which, in experiment [4], the Stimulation is 100%.
Consider `COc1ccc(-c2cc(C3CC4CCC3N4)cnc2Cl)cc1` (stereo unspecified), for which the Ki in experiment [1] turned out to be 0.1 nM; in experiment [2], 54.5 nM; in experiment [3] it was 1.57 nM; in experiment [5], 0.034 nM; in experiment [6], 0.862 nM; in experiment [7] it was 0.04 nM. In addition, the Stimulation in experiment [4] is 3.1%.
In the case of `Clc1ncc(C2CC3CCC2N3)cc1-c1ccccc1` (stereo unspecified), the Ki was determined as 0.122 nM in experiment [1]; 24 nM in experiment [2]; 1.15 nM in experiment [3]; 0.039 nM in experiment [5]; 0.47 nM in experiment [6]; 0.037 nM in experiment [7]. Further, the Stimulation in experiment [4] is 6.1%.
On to `Clc1ccc(C2CC3CCC2N3)cn1` (racemic), for which, in experiment [4], the Stimulation is 112%.
For `Fc1ncc(C2CC3CCC2N3)cc1-c1ccc(Cl)cc1` (stereo unspecified), the inhibition constant Ki in experiment [1] stood at 0.339 nM; in experiment [2] it was 256 nM; in experiment [3] it was 3.99 nM; in experiment [5], 0.062 nM; in experiment [6], 4.12 nM; in experiment [7], 0.064 nM. Moreover, the Stimulation in experiment [4] was 3.2%.
`Fc1ncc(C2CC3CCC2N3)cc1-c1ccccc1` (stereo unspecified): the Ki in experiment [1] worked out at 3.54 nM; in experiment [2], 947 nM; in experiment [3], 26 nM; in experiment [5], 0.733 nM; in experiment [6], 16.6 nM; in experiment [7] it was 0.643 nM. Further, in experiment [4], the Stimulation was 0.4%.
Take `CN1C2CCC1C(c1cnc(Cl)c(-c3ccccc3)c1)C2` (stereo unspecified): the Ki in experiment [1] was determined as 0.158 nM; in experiment [2], 15.4 nM; in experiment [3], 1.57 nM; in experiment [5] it was 0.032 nM; in experiment [6], 0.24 nM; in experiment [7], 0.053 nM. The Stimulation in experiment [4] was 3.9%.
Regarding `Cc1cccc(-c2cc(C3CC4CCC3N4)cnc2F)c1` (stereo unspecified), the Ki came to 9.27 nM in experiment [1]; 2400 nM in experiment [2]; 36.7 nM in experiment [3]; 0.898 nM in experiment [5]; 31.3 nM in experiment [6]; 1.11 nM in experiment [7]. In addition, the Stimulation in experiment [4] was 0.1%.
`Cc1ccc(-c2cc(C3CC4CCC3N4)cnc2F)cc1` (stereo unspecified): the Ki was 0.078 nM in experiment [1]; 29 nM in experiment [2]; 1.22 nM in experiment [3]; 0.028 nM in experiment [5]; 0.541 nM in experiment [6]; 0.035 nM in experiment [7]. In addition, the Stimulation in experiment [4] is 1%.
On to `Cc1ccc(-c2cc(C3CC4CCC3N4)cnc2Cl)cc1` (stereo unspecified), for which the Ki was found to be 0.171 nM in experiment [1]; 429 nM in experiment [2]; 4.75 nM in experiment [3]; 0.058 nM in experiment [5]; 5.26 nM in experiment [6]; 0.044 nM in experiment [7]. Further, in experiment [4], the Stimulation is 3.8%.
Regarding `Cc1cc(-c2cc(C3CC4CCC3N4)cnc2F)ccc1F` (stereo unspecified), the inhibition constant Ki in experiment [1] came to 8.84 nM; in experiment [2] it was 2940 nM; in experiment [3] it was 67.6 nM; in experiment [5], 1.26 nM; in experiment [6], 60.1 nM; in experiment [7] it was 1.54 nM. In experiment [4], the Stimulation was 0.7%.
